Measurements from ChEMBL document CHEMBL2146419, “Effects of polyphenol compounds on influenza A virus replication and definition of their mechanism of action” (Bioorg Med Chem, 2012).

Assays:
[1] = system: MDCK; assay: Cytotoxicity against dog MDCK cells assessed as loss of cell viability incubated for 24 hrs followed by compound wash out measured after 24 hrs by trypan blue exclusion assay; assay type: cell-based, Canis lupus familiaris
Outline: (§1)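 Confluent MDCK monolayers plated at 2×10^5/ml were treated after 24 h with compound at 5–40 μg/ml and incubated a further 24 h. Assessed by microscopic examination of morphology, Trypan blue exclusion for viability, and cell counts for multiplication rate.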

[2] = system: MDCK; assay: Cytotoxicity against dog MDCK cells assessed as morphological alterations incubated for 24 hrs followed by compound wash out measured after 24 hrs by microscopic analysis; assay type: cell-based, Canis lupus familiaris; outline: as §1
[3] = system: MDCK; assay: Cytotoxicity against dog MDCK cells assessed as modification of cell multiplication rate incubated for 24 hrs followed by compound wash out measured after 24 hrs by cell counting analysis; assay type: cell-based, Canis lupus familiaris; outline: as §1
[4] = system: MDCK; assay: Cytotoxicity against dog MDCK cells assessed as morphological alterations at 40 ug/mL incubated for 24 hrs followed by compound wash out measured after 24 hrs by microscopic analysis; assay type: cell-based, Canis lupus familiaris; outline: as §1
[5] = system: Influenza A virus; assay: Antiviral activity against Influenza virus A/Puerto Rico/8/34 H1N1 infected in dog MDCK cells incubated at 1 hr post-infection measured after 24 hrs by hemagglutininating unit assay; assay type: functional, organism-based; details: A/Puerto Rico/8/1934(H1N1)
Outline: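 MDCK cells infected with PR8; 1 h after adsorption they were washed, and compound (5–20 μg/ml) or DMSO was added and kept on throughout. Virus released into the supernatant was titrated by HAU assay 24 h p.i. Yield is a percentage of control infected cells given 0.02% DMSO. Means of four experiments, each in duplicate.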

Structure (SMILES)	Activity [1]	Activity [2]	Activity [3]	Activity [4]	Activity [5]
O=C1/C(=C/c2ccc(O)c(O)c2)CCC/C1=C\c1ccc(O)c(O)c1	Dose-dependent effect	Dose-dependent effect	Dose-dependent effect	–	–
Cc1ccc(/C=C/C(=O)c2ccc(O)cc2O)cc1	Dose-dependent effect	Dose-dependent effect	Dose-dependent effect	–	–
COc1ccc(C(=O)/C=C/c2ccc(F)cc2)c(O)c1	Dose-dependent effect	Dose-dependent effect	Dose-dependent effect	–	–
O=C(/C=C/c1ccc(Cl)cc1)c1ccccc1O	Non-toxic	Non-toxic	Non-toxic	Toxic	Dose-dependent effect
O=C(/C=C/c1ccc(O)c(O)c1)c1ccc(O)cc1	Dose-dependent effect	Dose-dependent effect	Dose-dependent effect	–	–
O=C(/C=C/c1ccc(O)c(O)c1)/C=C/c1ccc(O)c(O)c1	Dose-dependent effect	Dose-dependent effect	Dose-dependent effect	–	–
CCCN1C/C(=C\c2ccc(O)c(O)c2)C(=O)/C(=C/c2ccc(O)c(O)c2)C1	Dose-dependent effect	Dose-dependent effect	Dose-dependent effect	–	–
O=C(/C=C/c1ccc(O)c(O)c1)c1ccccc1	Dose-dependent effect	Dose-dependent effect	Dose-dependent effect	–	–
COc1ccc(/C=C/C(=O)c2ccc(O)cc2O)cc1	Dose-dependent effect	Dose-dependent effect	Dose-dependent effect	–	–
O=C(/C=C/c1cc(O)cc(O)c1)c1ccc(O)cc1	Dose-dependent effect	Dose-dependent effect	Dose-dependent effect	–	–
CCOC(=O)C1C/C(=C\c2ccc(O)c(O)c2)C(=O)/C(=C/c2ccc(O)c(O)c2)C1 (stereo unspecified)	Dose-dependent effect	Dose-dependent effect	Dose-dependent effect	–	–
Nc1cccc(C(=O)/C=C/c2ccc(O)c(O)c2)c1	Dose-dependent effect	Dose-dependent effect	Dose-dependent effect	–	–
O=C(/C=C/c1ccc(O)cc1)c1cc(O)cc(O)c1	Non-toxic	Non-toxic	Non-toxic	Toxic	Dose-dependent effect
O=C(/C=C/c1ccc(O)c(O)c1)c1ccc(O)cc1O [BUTEIN]	Dose-dependent effect	Dose-dependent effect	Dose-dependent effect	–	–
